Test results reported in ChEMBL document CHEMBL1122293, “Synthesis, evaluation of chemical reactivity, and murine antineoplastic activity of 2-hydroxy-5-(3,4-dichlorophenyl)-6,7-bis(hydroxymethyl)-2,3-dihydro-1H- pyrrolizine bis(2-propylcarbamate) and 2-acyloxy derivatives as potential water-soluble prodrugs” (J Med Chem, 1983).
Values after ≈ are worked out from the molar mass of the structure shown.

Key:
P388 [1] = assay: Weight difference at 50 mg/kg (ip)against P388 Lymphocytic Leukemia in mice; assay type: functional, Mus musculus
Method in brief: (§1)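 Male CDF1 mice given 6×10^6 leukemia cells ip. Five daily ip doses beginning 24 h later, as Klucel suspension or aqueous solution. Acute toxicity on day 5; survival assessed on day 30. Weight difference reported as treated minus control (g).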

P388 [2] = assay: Weight difference at 6.25 mg/kg (ip)against P388 Lymphocytic Leukemia in mice; assay type: functional, Mus musculus; method in brief: as §1
P388 [3] = assay: Weight difference at 80 mg/kg (ip)against P388 Lymphocytic Leukemia in mice; assay type: functional, Mus musculus
Method in brief: (§2)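 Male CDF1 mice inoculated ip with P388 leukemia cells. Nine daily ip doses beginning 24 h later, as suspensions in Klucel or water. Acute toxicity evaluated day 5. Weight difference reported as treated minus control (g).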

P388 [4] = assay: Median survival time of test animals compared to controls at 10 mg/kg (ip) against P388 Lymphocytic Leukemia in mice; assay type: functional, Mus musculus
Method in brief: (§3)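 P388 leukemia cells were given ip to male CDF1 mice. Dosing started 24 h later: nine daily ip doses given as suspensions in Klucel (hydroxypropylcellulose) or in water. Toxicity day was day 5 and evaluation was on day 30. The value is % T/C of median survival time against untreated controls, with a parallel positive-control arm.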

P388 [5] = assay: Median survival time of test animals compared to controls at 100 mg/kg (ip) against P388 Lymphocytic Leukemia in mice; assay type: functional, Mus musculus
Method in brief: (§4)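 P388 leukemia cells were inoculated ip into male CDF1 mice. Treatment began 24 h later, given ip as five daily doses, either as a Klucel (hydroxypropylcellulose) suspension or as an aqueous solution. Acute toxicity was assessed on day 5 and results were read on day 30. The value is median survival of treated versus control mice, as % T/C.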

P388 [6] = assay: Median survival time of test animals compared to controls at 12.5 mg/kg (ip) against P388 Lymphocytic Leukemia in mice; assay type: functional, Mus musculus
Method in brief: (§5)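 P388 leukemia cells inoculated ip into male CDF1 mice; ip treatment started 24 h later, five daily doses, as Klucel (hydroxypropylcellulose) suspension or aqueous solution. Acute toxicity on day 5. Day-30 median survival of treated versus control mice expressed as % T/C. Weight difference is treated minus control, in grams.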

P388 [7] = assay: Median survival time of test animals compared to controls at 2.5 mg/kg (ip) against P388 Lymphocytic Leukemia in mice; assay type: functional, Mus musculus
Method in brief: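 P388 leukemia cells given ip to male CDF1 mice; ip dosing began 24 h later, nine daily doses, as suspensions in Klucel (hydroxypropylcellulose) or water. Acute toxicity checked on day 5. Survival read on day 30 as median survival time of treated versus control mice (% T/C). Weight difference is treated minus control, in grams.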

P388 [8] = assay: Median survival time of test animals compared to controls at 20 mg/kg (ip) against P388 Lymphocytic Leukemia in mice; assay type: functional, Mus musculus; method in brief: as §3
P388 [9] = assay: Median survival time of test animals compared to controls at 25 mg/kg (ip) against P388 Lymphocytic Leukemia in mice; assay type: functional, Mus musculus; method in brief: as §4
P388 [10] = assay: Median survival time of test animals compared to controls at 40 mg/kg (ip) against P388 Lymphocytic Leukemia in mice; assay type: functional, Mus musculus; method in brief: as §3
P388 [11] = assay: Median survival time of test animals compared to controls at 5 mg/kg (ip) against P388 Lymphocytic Leukemia in mice; assay type: functional, Mus musculus; method in brief: as §3
P388 [12] = assay: Median survival time of test animals compared to controls at 50 mg/kg (ip) against P388 Lymphocytic Leukemia in mice; assay type: functional, Mus musculus; method in brief: as §4
P388 [13] = assay: Median survival time of test animals compared to controls at 6.25 mg/kg (ip) against P388 Lymphocytic Leukemia in mice; assay type: functional, Mus musculus; method in brief: as §4
P388 [14] = assay: Median survival time of test animals compared to controls at 80 mg/kg (ip) against P388 Lymphocytic Leukemia in mice; assay type: functional, Mus musculus; method in brief: as §3
P388 [15] = assay: Log of the tumor cell population at the end of treatment at 10 mg/kg (ip) against P388 Lymphocytic Leukemia in mice; assay type: functional, Mus musculus
P388 [16] = assay: Log of the tumor cell population at the end of treatment at 100 mg/kg (ip) against P388 Lymphocytic Leukemia in mice; assay type: functional, Mus musculus
P388 [17] = assay: Log of the tumor cell population at the end of treatment at 12.5 mg/kg (ip) against P388 Lymphocytic Leukemia in mice; assay type: functional, Mus musculus
P388 [18] = assay: Log of the tumor cell population at the end of treatment at 20 mg/kg (ip) against P388 Lymphocytic Leukemia in mice; assay type: functional, Mus musculus
P388 [19] = assay: Log of the tumor cell population at the end of treatment at 25 mg/kg (ip) against P388 Lymphocytic Leukemia in mice; assay type: functional, Mus musculus
P388 [20] = assay: Log of the tumor cell population at the end of treatment at 40 mg/kg (ip) against P388 Lymphocytic Leukemia in mice; assay type: functional, Mus musculus
P388 [21] = assay: Log of the tumor cell population at the end of treatment at 5 mg/kg (ip) against P388 Lymphocytic Leukemia in mice; assay type: functional, Mus musculus
P388 [22] = assay: Log of the tumor cell population at the end of treatment at 50 mg/kg (ip) against P388 Lymphocytic Leukemia in mice; assay type: functional, Mus musculus
P388 [23] = assay: Log of the tumor cell population at the end of treatment at 6.25 mg/kg (ip) against P388 Lymphocytic Leukemia in mice; assay type: functional, Mus musculus
P388 [24] = assay: Log of the tumor cell population at the end of treatment at 80 mg/kg (ip) against P388 Lymphocytic Leukemia in mice; assay type: functional, Mus musculus
P388 [25] = assay: Weight difference at 25 mg/kg (ip)against P388 Lymphocytic Leukemia in mice; assay type: functional, Mus musculus; method in brief: as §1
P388 [26] = assay: Weight difference at 5 mg/kg (ip)against P388 Lymphocytic Leukemia in mice; assay type: functional, Mus musculus; method in brief: as §2
P388 [27] = assay: Weight difference at 10 mg/kg (ip)against P388 Lymphocytic Leukemia in mice; assay type: functional, Mus musculus; method in brief: as §2
P388 [28] = assay: Weight difference at 100 mg/kg (ip)against P388 Lymphocytic Leukemia in mice; assay type: functional, Mus musculus; method in brief: as §1
P388 [29] = assay: Weight difference at 12.5 mg/kg (ip)against P388 Lymphocytic Leukemia in mice; assay type: functional, Mus musculus; method in brief: as §5
P388 [30] = assay: Weight difference at 2.5 mg/kg (ip)against P388 Lymphocytic Leukemia in mice; assay type: functional, Mus musculus; method in brief: as §2
P388 [31] = assay: Weight difference at 20 mg/kg (ip)against P388 Lymphocytic Leukemia in mice; assay type: functional, Mus musculus; method in brief: as §2
[32] = Water solubility of the compound; assay type: ADME; conditions: read-out: S
Method in brief: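 Excess bis(carbamate) (30-60 mg) in 2 mL distilled water, vortexed 10 min, filtered through Teflon wool and diluted. UV absorbance read at 291 nm. Concentration from a linear Beer's law calibration made with a salt standard (r = 0.998).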

P388 [33] = assay: Weight difference at 40 mg/kg (ip)against P388 Lymphocytic Leukemia in mice; assay type: functional, Mus musculus; method in brief: as §2

CC(C)NC(=O)OCc1c(COC(=O)NC(C)C)c(-c2ccc(Cl)c(Cl)c2)n2c1CCC2
Weight change (P388 [1]): -5.3 g
Weight change (P388 [2]): -2.8 g
Weight change (P388 [3]): -4 g
T/C (P388 [4]): 141%
T/C (P388 [5]): 110%
T/C (P388 [6]): 160%
Log cell kill (P388 [7]): -1.52
T/C (P388 [7]): 135%
T/C (P388 [8]): 144%
T/C (P388 [9]): 179%
T/C (P388 [10]): 155%
T/C (P388 [11]): 127%
T/C (P388 [12]): 205%
T/C (P388 [13]): 164%
T/C (P388 [14]): 126%
Log cell kill (P388 [15]): -1.44
Log cell kill (P388 [16]): -1.4
Log cell kill (P388 [17]): 1.7
Log cell kill (P388 [18]): -1.41
Log cell kill (P388 [19]): 3.16
Log cell kill (P388 [20]): -1.25
Log cell kill (P388 [21]): -1.63
Log cell kill (P388 [22]): 5.25
Log cell kill (P388 [23]): 2.01
Log cell kill (P388 [24]): -1.64
Weight change (P388 [25]): -3.9 g
Weight change (P388 [26]): -0.8 g
Weight change (P388 [27]): -0.7 g
Weight change (P388 [28]): -5.6 g
Weight change (P388 [29]): -3.4 g
Weight change (P388 [30]): -0.5 g
Weight change (P388 [31]): -1.8 g
solubility [32]: 0.00126 mM (≈ 0.608 µg/mL)
Weight change (P388 [33]): -2.6 g
half-life (Half life was determined): 13 min

CC(C)NC(=O)OCc1c(COC(=O)NC(C)C)c(-c2ccc(Cl)c(Cl)c2)n2c1CC(OC(=O)CCC(=O)[O-])C2.[K+] (configuration not stated)
solubility [32]: 38.8 mM
half-life (Half life was determined): 92 min
